Measured values as given in PMC7869823 (Bioorganic & medicinal chemistry, 2020).
Where “and” joins values, the source holds several entries; their conditions need not be identical. Equal entries are not always repeated.

Legend:
[1] = biological target: sea urchin NAADP receptor; assay: Ca2+ release in sea urchin egg homogenates; format: biochemical; details: compared to NAADP
[2] = tested on: sea urchin NAADP receptor; assay: Sub-threshold receptor desensitization in sea urchin egg homogenates; format: biochemical; details: compared to NAADP
Procedure, shortened: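 Sea urchin egg homogenates were exposed to increasing sub-threshold concentrations of test compound or NAADP, and time-dependent desensitization was probed by subsequent addition of 1 μM NAADP. Ca2+ release was read as peak fluo-3 fluorescence. IC50 was derived from the concentration-response and compared with that of NAADP.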

[3] = tested on: cultured human cells; details: low concentrations, microinjected; cited from earlier work
[4] = tested on: NAADP 23–24 kDa binding protein(s); details: cited from earlier work

| SMILES | EC50 relative to NAADP (fold greater / fold less potent as an agonist) [1] | decrease in desensitization potency relative to NAADP [2] | Ca2+ release in cultured human cells [3] | photolabeling of NAADP binding protein(s) [4] |
| --- | --- | --- | --- | --- |
| C#Cc1nc2c(N)ncnc2n1[C@@H]1O[C@H](COP(=O)(O)OP(=O)(O)OC[C@H]2O[C@@H]([n+]3cccc(C(=O)[O-])c3)[C@H](O)[C@@H]2O)[C@@H](O)[C@H]1OP(=O)(O)O [Compound 8, 8-Ethynyl-NAADP] | 89 fold and 90 fold | 86 fold and 90 fold | – | – |
| C#Cc1nc2c(N)ncnc2n1[C@@H]1O[C@H](COP(=O)(O)OP(=O)(O)OC[C@H]2O[C@@H]([n+]3cc(N=[N+]=[N-])cc(C(=O)[O-])c3)[C@H](O)[C@@H]2O)[C@@H](O)[C@H]1OP(=O)(O)O [Compound 9, 5-N3-8-Ethynyl-NAADP] | – | – | elicit Ca^2+ release | specifically photolabel NAADP 23–24 kDa binding protein(s) |
